Experimental data from ChEMBL document CHEMBL1150775, “Synthesis and evaluation of estrogen agonism of diaryl 4,5-dihydroisoxazoles, 3-hydroxyketones, 3-methoxyketones, and 1,3-diketones: a compound set forming a 4D molecular library” (J Med Chem, 2008).
Several values for one entry are separate records, joined by “and”; a condition that tells them apart may be missing. Equal entries are not always repeated.

Assays:
[1] = target: T1, Estrogen receptor (Homo sapiens) (UniProt P03372); experiment: Activation of human estrogen receptor alpha expressed in HEK293 cells at 10 uM by beta-galactosidase reporter gene assay relative to 3,17 beta-estradiol; assay type: cell-based
T1 sequence (whole entry): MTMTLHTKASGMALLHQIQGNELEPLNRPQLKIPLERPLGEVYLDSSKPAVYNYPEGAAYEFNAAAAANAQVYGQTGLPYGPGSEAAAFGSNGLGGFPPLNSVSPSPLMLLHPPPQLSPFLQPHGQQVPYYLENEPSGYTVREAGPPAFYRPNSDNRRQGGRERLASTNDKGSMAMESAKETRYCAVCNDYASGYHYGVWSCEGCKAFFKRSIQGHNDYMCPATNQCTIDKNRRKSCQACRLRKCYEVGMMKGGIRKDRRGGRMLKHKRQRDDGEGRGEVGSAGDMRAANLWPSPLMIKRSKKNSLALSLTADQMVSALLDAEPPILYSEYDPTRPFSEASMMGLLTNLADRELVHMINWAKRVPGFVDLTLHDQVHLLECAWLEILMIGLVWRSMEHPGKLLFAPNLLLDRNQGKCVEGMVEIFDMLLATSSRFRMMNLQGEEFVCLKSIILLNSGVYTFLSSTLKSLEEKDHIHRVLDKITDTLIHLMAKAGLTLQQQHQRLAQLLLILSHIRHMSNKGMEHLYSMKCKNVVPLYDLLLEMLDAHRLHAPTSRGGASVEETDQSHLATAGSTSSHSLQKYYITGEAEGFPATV
Method in brief: (§1)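 HEK293 cells seeded a day ahead in phenol-free DMEM with 5% delipidated FBS. Calcium phosphate transfection for 4 h with 5 ng ERα or ERβ expression vector, 75 ng pERE2TATA-LUC reporter and 20 ng pCMVβ control. Test compound at 10 µM (vehicle 0.1% v/v) for 24 h. Luciferase normalized to β-galactosidase. Activity = 100% × (test − vehicle)/(10 nM E2 − vehicle). Mean of ≥3 independent transfections.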

[2] = target: Estrogen receptor beta (Homo sapiens) (UniProt Q92731); experiment: Activation of human estrogen receptor beta expressed in HEK293 cells at 10 uM beta-galactosidase reporter gene assay relative to 3,17-beta-estradiol; assay type: cell-based; method in brief: as §1
Estrogen receptor beta (Homo sapiens), sequence (Q92731 whole entry): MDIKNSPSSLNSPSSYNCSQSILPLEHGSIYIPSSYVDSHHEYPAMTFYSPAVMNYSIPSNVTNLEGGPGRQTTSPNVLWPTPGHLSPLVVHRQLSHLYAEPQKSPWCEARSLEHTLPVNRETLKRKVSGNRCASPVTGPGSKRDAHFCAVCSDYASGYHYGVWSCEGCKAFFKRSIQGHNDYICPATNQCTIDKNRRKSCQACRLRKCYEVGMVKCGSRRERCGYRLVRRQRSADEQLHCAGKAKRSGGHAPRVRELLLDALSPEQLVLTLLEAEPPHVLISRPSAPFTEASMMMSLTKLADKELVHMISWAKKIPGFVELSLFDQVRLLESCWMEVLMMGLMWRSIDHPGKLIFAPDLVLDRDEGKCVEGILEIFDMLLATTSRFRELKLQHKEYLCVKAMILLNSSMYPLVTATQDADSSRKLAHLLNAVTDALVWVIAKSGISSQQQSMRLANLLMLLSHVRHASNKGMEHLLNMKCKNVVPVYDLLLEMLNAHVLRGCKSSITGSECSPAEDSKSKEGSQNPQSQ

| Activity [1] | Activity [2] | Compound |
| --- | --- | --- |
| 0.3% | 18.4% | COC(CC(=O)c1ccccc1)Cc1ccccc1 (configuration not stated) |
| 24.5% | 30.4% | COC(CC(=O)CCCc1ccccc1)Cc1ccccc1 (configuration not stated) |
| 12.8% | 0.4% | O=C(CCc1ccccc1)CC(O)Cc1ccccc1 (configuration not stated) |
| 0.8% | 1.6% | O=C(Cc1ccccc1)CC(O)c1ccccc1 (configuration not stated) |
| 0% | 0.3% | c1ccc(CC2=NOC(Cc3ccccc3)C2)cc1 (single isomer, unassigned; 14b) |
| 0.6% | -4.6% | CS(C)=C(C(=O)CCCc1ccccc1)C(=O)CCc1ccccc1 |
| 3.4% | 0.2% | c1ccc(CCC2=NOC(CCc3ccccc3)C2)cc1 (single isomer, unassigned; 18a) |
| 27.7% | 4.2% | O=C(CCCc1ccccc1)CC(=O)Cc1ccccc1 |
| 1.6% | -0.8% | COc1ccc(CC(O)CC(=O)CCc2ccccc2)cc1 (single isomer, unassigned; 54a) |
| 1% | 0.3% | CS(C)=C(C(=O)CCc1ccccc1)C(=O)CCc1ccccc1 |
| 20.1% | 20.1% | O=C(CCc1ccccc1)CC(O)Cc1ccc2ccccc2c1 (single isomer, unassigned; 57b) |
| 6.1% | -1.5% | O=C(CCCc1ccccc1)CC(=O)CCc1ccccc1 |
| 30.1% | 5.7% | O=C(CCc1ccccc1)CC(O)Cc1ccc(F)cc1 (configuration not stated) |
| 12% | 0.2% | COC(CCc1ccccc1)CC(=O)Cc1ccccc1 (configuration not stated) |
| 59.3% | 28.2% | O=C(CCCc1ccccc1)CC(O)c1ccccc1 (single isomer, unassigned; 24b) |
| 25.3% | 2.8% | O=C(CCc1ccccc1)CC(O)c1ccccc1 (single isomer, unassigned; 23b) |
| 13% | 3.8% | c1ccc(CCC2=NOC(Cc3ccc4ccccc4c3)C2)cc1 (single isomer, unassigned; 53b) |
| 19.6% | 34.4% | c1ccc(CC2=NOC(c3ccccc3)C2)cc1 (configuration not stated) |
| 5.3% | 16.9% | O=C(CC(O)Cc1ccccc1)c1ccccc1 (configuration not stated) |
| 0% | 0% | COc1ccccc1CC(=O)CC(Cc1cccc2ccccc12)OC (single isomer, unassigned; 63a) |
| 0.2% | -0.6% | COC(CC(=O)Cc1ccc(F)cc1)Cc1cccc2ccccc12 (single isomer, unassigned; 62a) |
| 99.2% | 11.2% | Fc1ccc(CC2CC(CCc3ccccc3)=NO2)cc1 (configuration not stated) |
| 77.8% | 28.4% | Oc1ccc(CCC2=NOC(Cc3ccc(F)cc3)C2)cc1 (single isomer, unassigned) |
| 24.3% | 41.5% | Oc1ccc(CCC2=NOC(Cc3ccccc3)C2)cc1 (single isomer, unassigned) |

| Activity [1] | Activity [2] | Compound |
| --- | --- | --- |
| 16.4% | 9.8% | c1ccc(CCC2=NOC(c3ccccc3)C2)cc1 (single isomer, unassigned; 12a) |
| 5.6% | -0.5% | COC(CC(=O)Cc1cccc2ccccc12)Cc1cccc2ccccc12 (single isomer, unassigned; 64a) |
| -1.3% | -0.2% | c1ccc(CC2=NOC(Cc3ccccc3)C2)cc1 (single isomer, unassigned; 14a) |
| 5.7% | 4.4% | Oc1ccc(CCC2=NOC(Cc3ccc(F)cc3)C2)cc1 (configuration not stated) |
| 12.4% | 6.4% | O=C(CCc1ccccc1)CC(O)Cc1ccc2ccccc2c1 (single isomer, unassigned; 57a) |
| 34.1% | 10.5% | c1ccc(CCC2=NOC(Cc3cccc4ccccc34)C2)cc1 (single isomer, unassigned; 52a) |
| 16.2% | 1% | O=C(CCc1ccccc1)CC(O)CCc1ccccc1 (configuration not stated) |
| 30.4% | 12.4% | COC(CC(=O)CCc1ccccc1)Cc1ccc2ccccc2c1 (configuration not stated) |
| 0.5% | -7.1% | CS(C)=C(C(=O)CCc1ccccc1)C(=O)Cc1ccccc1 |
| 171% | 143% | Oc1ccc(CCC2=NOC(Cc3ccccc3)C2)cc1 (configuration not stated) |
| 17.2% | 6.5% | c1ccc(CCC2=NOC(Cc3cccc4ccccc34)C2)cc1 (single isomer, unassigned; 52b) |
| 67.6% | 15.5% | c1ccc(CCCC2=NOC(CCc3ccccc3)C2)cc1 (configuration not stated) |
| 1.4% | 0.3% | COC(CC(=O)Cc1ccccc1)Cc1ccccc1 (configuration not stated) |
| 22.8% | 8.5% | c1ccc(CCC2CC(c3ccccc3)=NO2)cc1 (single isomer, unassigned; 10a) |
| 22.3% | 8.2% | c1ccc(CCC2=NOC(Cc3ccc4ccccc4c3)C2)cc1 (single isomer, unassigned; 53a) |
| 0.2% | 0.1% | COc1ccccc1CC(CC(=O)Cc1ccc2ccccc2c1)OC (configuration not stated) |
| 38.2% | 1.3% | c1ccc(CCC2=NOC(Cc3ccccc3)C2)cc1 (configuration not stated) |
| 11.2% | 8.1% | c1ccc(CCC2=NOC(c3ccccc3)C2)cc1 (single isomer, unassigned; 12b) |
|  | 12.8% and 6.6% | c1ccc(CC2CC(c3ccccc3)=NO2)cc1 (configuration not stated) |
| 9.9% | 1.3% | COC(CC(=O)CCc1ccccc1)Cc1ccccc1 (configuration not stated) |
| 82% | 3.4% | Oc1ccccc1CCC1=NOC(Cc2ccc(F)cc2)C1 (single isomer, unassigned; 73a) |
| 0.6% | -0.2% | COc1ccccc1CC(=O)CC(Cc1cccc2ccccc12)OC (single isomer, unassigned; 63b) |
| 39.7% | 30.5% | Oc1ccccc1CCC1=NOC(Cc2ccccc2)C1 (single isomer, unassigned) |
| 31.3% | 13.6% | c1ccc(CCCC2=NOC(Cc3ccccc3)C2)cc1 (configuration not stated) |

| Activity [1] | Activity [2] | Compound |
| --- | --- | --- |
| 4.3% | 0.1% | O=C(CC(=O)Cc1ccccc1)Cc1ccccc1 |
| 28.1% | 5.1% | c1ccc(CCCC2=NOC(Cc3ccccc3)C2)cc1 (single isomer, unassigned) |
| -1.2% | 5.8% | CS(C)=C(C(=O)Cc1ccccc1)C(=O)c1ccccc1 |
| 20.4% | 2.5% | Oc1ccc(CC2CC(CCc3ccccc3O)=NO2)cc1 (single isomer, unassigned; 75a) |
| 111% | 18.4% | Oc1ccccc1CCC1=NOC(Cc2ccccc2)C1 (configuration not stated) |
| 14.5% | 19.5% | COC(CCc1ccccc1)CC(=O)CCc1ccccc1 (configuration not stated) |
| 4.3% | -0.5% | COc1ccccc1CC(=O)CC(Cc1ccc2ccccc2c1)OC (single isomer, unassigned; 66b) |
| 35.5% | 2% | COC(CC(=O)CCc1ccccc1)Cc1cccc2ccccc12 (configuration not stated) |
| 0.3% | 0.3% | COc1ccccc1CC(CC(=O)Cc1ccc2ccccc2c1)OC (single isomer, unassigned) |
| 68.4% | 1.1% | c1ccc(CCC2=NOC(Cc3ccccc3)C2)cc1 (single isomer, unassigned) |
| 33.1% | 11.2% | COC(CC(=O)CCc1ccccc1)Cc1ccc(F)cc1 (configuration not stated) |
| 81.4% and 76.2% | 4.1% and 12% | Oc1ccc(CCC2=NOC(Cc3ccc(O)cc3)C2)cc1 (configuration not stated) |
|  | 17.2% and -3.1% | c1ccc(CCCC2=NOC(c3ccccc3)C2)cc1 (configuration not stated) |
| 105% | 42.4% | Oc1ccc(CC2CC(CCc3ccccc3)=NO2)cc1 (single isomer, unassigned; 69b) |
| 2.2% | -7.1% | O=C(CCCc1ccccc1)CC(O)CCc1ccccc1 (configuration not stated) |
| 13% | 15.4% | O=C(CC(O)CCc1ccccc1)c1ccccc1 (configuration not stated) |
| 28.9% | 7.4% | Fc1ccc(CC2CC(CCc3ccccc3)=NO2)cc1 (single isomer, unassigned) |
| 4.9% | -1.2% | COC(CC(=O)Cc1ccccc1)c1ccccc1 (configuration not stated) |
| 6.2% | 0.6% | Oc1ccc(CC2CC(CCc3ccccc3O)=NO2)cc1 (single isomer, unassigned; 75b) |
| -6% | 0% | CS(C)=C(C(=O)CCCc1ccccc1)C(=O)c1ccccc1 |
| 8.4% | 1.7% | O=C(Cc1ccccc1)CC(O)Cc1ccccc1 (configuration not stated) |
| 14.8% | 2% | COc1cc2ccccc2cc1CC(CC(=O)Cc1ccc2ccccc2c1)OC (configuration not stated) |
| 1.3% | 1.2% | COc1ccc(CC(O)CC(=O)CCc2ccccc2)cc1 (single isomer, unassigned; 54b) |
| 78.8% | 20.5% | O=C(CCc1ccccc1)CC(O)c1ccccc1 (single isomer, unassigned; 23a) |
